Data: ChEMBL document CHEMBL3352504, “New series of monoamidoxime derivatives displaying versatile antiparasitic activity” (Eur J Med Chem, 2014)

Columns and labels:
Leishmania donovani = assay: Antileishmanial activity Leishmania donovani MHOM/IN/00/DEVI promastigotes incubated for 72 hrs by MTT assay; assay type: functional, organism-based
How it was run: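 Promastigotes of strain MHOM/IN/00/DEVI were exposed to compounds alongside amphotericin B and pentamidine reference drugs under identical conditions. IC50 was determined from three independent experiments, each run in duplicate, and reported as mean ± SD.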

[1] = Cytotoxicity against mouse J774A1 cells incubated for 72 hrs by MTT assay; assay type: cell-based, J774.A1
How it was run: (§1)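 Cytotoxicity was measured by MTT in mouse J774A.1 macrophages and human HepG2 hepatocyte-derived cells, with doxorubicin as the cytotoxic reference. The 50% cytotoxic concentration (CC50) came from three independent experiments in duplicate, reported as mean ± SD.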

[2] = Selectivity index, ratio of CC50 for mouse J774A1 cells to IC50 for Leishmania donovani MHOM/IN/00/DEVI promastigotes; assay type: functional, J774.A1
How it was run: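 SI was calculated as J774A.1 macrophage CC50 (MTT) divided by L. donovani promastigote IC50. Both inputs were means of three independent experiments run in duplicate.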

Plasmodium falciparum = assay: Antiplasmodial activity against chloroquine, pyrimethamine and proguanil-resistant Plasmodium falciparum K1 infected in human erythrocytes assessed as reduction in Parasitemia incubated for 72 hrs by SYBR Green I fluorescence-based method; assay type: functional, organism-based; details: K1, 72 h
How it was run: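 Multidrug-resistant P. falciparum K1 was tested in vitro with a SYBR Green I fluorescence-based read-out. IC50 was calculated from three independent experiments, each run in duplicate, and reported as mean ± SD.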

[3] = Cytotoxicity against human HepG2 cells incubated for 72 hrs by MTT assay; assay type: cell-based; how it was run: as §1
[4] = Selectivity index, ratio of CC50 for human HepG2 cells to IC50 for chloroquine, pyrimethamine and proguanil-resistant Plasmodium falciparum K1; assay type: functional
How it was run: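 SI = HepG2 CC50 / PfK1 IC50. CC50 was from an MTT assay on human HepG2 cells, and IC50 from the SYBR Green I fluorescence assay on P. falciparum K1. Each assay was three independent experiments in duplicate.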

SMILES | IC50 (Leishmania donovani) | CC50 at 72 h [1] | Ratio CC50/IC50 [2] | IC50 (Plasmodium falciparum) | CC50 at 72 h [3] | Ratio CC50/IC50 [4]
CC1(Cc2ccccc2)CC(S(=O)(=O)c2ccccc2F)=C(c2ccc(/C(N)=N\O)cc2)O1 (configuration not stated) | 9.16 µM | 29.1 µM | 3.2 | > 10 µM | 61.7 µM | <6.2
CC1(Cc2ccccc2)CC(S(=O)(=O)c2cccc(F)c2)=C(c2ccc(/C(N)=N\O)cc2)O1 (configuration not stated) | 13.1 µM | 28.3 µM | 2.2 | 7.16 µM | 59.6 µM | 8.3
CC1(Cc2ccccc2)CC(S(=O)(=O)c2ccccc2C(F)(F)F)=C(c2ccc(/C(N)=N\O)cc2)O1 (configuration not stated) | 15.5 µM | 23.5 µM | 1.5 | > 10 µM | 57.5 µM | <5.7
CC1(Cc2ccccc2)CC(S(=O)(=O)c2cccc(C(F)(F)F)c2)=C(c2ccc(/C(N)=N\O)cc2)O1 (configuration not stated) | 11.9 µM | 14.5 µM | 1.2 | 6.54 µM | 33.4 µM | 5.1
CC1(Cc2ccccc2)CC(S(=O)(=O)c2c(F)cccc2F)=C(c2ccc(/C(N)=N\O)cc2)O1 (configuration not stated) | 22.1 µM | 27 µM | 1.2 | 2.76 µM | 91.4 µM | 33.2
CC1(Cc2ccccc2)CC(S(=O)(=O)c2ccc(F)cc2F)=C(c2ccc(/C(N)=N\O)cc2)O1 (configuration not stated) | 32.5 µM | 41.5 µM | 1.3 | 8.21 µM | 90.6 µM | 11
N/C(=N/O)c1ccc(C2=C(S(=O)(=O)c3ccc(F)cc3)CC(c3ccccc3)(c3ccccc3)O2)cc1 | 15.7 µM | 10.2 µM | 0.7 | 3.9 µM | 19.2 µM | 4.9
CC1(c2ccccc2)CC(S(=O)(=O)c2ccc(F)cc2)=C(c2ccc(/C(N)=N\O)cc2)O1 (configuration not stated) | > 50 µM | 29.7 µM | <0.6 | > 10 µM | 68.3 µM | <6.8
COc1ccc(C2(c3ccccc3)CC(S(=O)(=O)c3ccc(F)cc3)=C(c3ccc(/C(N)=N\O)cc3)O2)cc1 (configuration not stated) | > 50 µM | 11.3 µM | <0.2 | 4.17 µM | 29.4 µM | 7
CC1(c2ccc(Br)cc2)CC(S(=O)(=O)c2ccc(F)cc2)=C(c2ccc(/C(N)=N\O)cc2)O1 (configuration not stated) | 10.8 µM | 10.5 µM | 1 | > 10 µM | 19.2 µM | <1.9
CCC1(c2ccccc2OC)CC(S(=O)(=O)c2ccc(F)cc2)=C(c2ccc(/C(N)=N\O)cc2)O1 (configuration not stated) | 12.4 µM | 9.88 µM | 0.8 | 7.88 µM | 27 µM | 3.4
Cc1ccc(-c2ccc(C3(C)CC(S(=O)(=O)c4ccc(F)cc4)=C(c4ccc(/C(N)=N\O)cc4)O3)cc2)cc1 (configuration not stated) | 11.8 µM | 7.91 µM | 0.7 | > 10 µM | 13.7 µM | <1.4
CC1(c2ccc(Cl)cc2)CC(S(=O)(=O)c2ccc(F)cc2)=C(c2ccc(/C(N)=N\O)cc2)O1 (configuration not stated) | 48.4 µM | 31.5 µM | 0.7 | > 10 µM | 61.4 µM | <6.1
CC1(c2ccc(-c3ccc(/C(N)=N\O)cc3)cc2)CC(S(=O)(=O)c2ccc(F)cc2)=C(c2ccc(/C(N)=N\O)cc2)O1 (configuration not stated) | > 50 µM | 3.94 µM | <0.08 | 4.93 µM | 15.3 µM | 3.1
CC1(c2ccc(-c3ccco3)cc2)CC(S(=O)(=O)c2ccc(F)cc2)=C(c2ccc(/C(N)=N\O)cc2)O1 (configuration not stated) | > 25 µM | 4.56 µM | <0.2 | > 10 µM | 7.01 µM | <0.7
CC1(c2ccc(-c3cccc([N+](=O)[O-])c3)cc2)CC(S(=O)(=O)c2ccc(F)cc2)=C(c2ccc(/C(N)=N\O)cc2)O1 (configuration not stated) | 14.1 µM | 11.1 µM | 0.8 | 5.82 µM | > 50 µM | >8.6
CC1(c2ccc(-c3ccncc3)cc2)CC(S(=O)(=O)c2ccc(F)cc2)=C(c2ccc(/C(N)=N\O)cc2)O1 (configuration not stated) | 28 µM | 6.75 µM | 0.2 | 3.2 µM | 30.3 µM | 9.5
CC1(c2ccc(-c3ccccc3C#N)cc2)CC(S(=O)(=O)c2ccc(F)cc2)=C(c2ccc(/C(N)=N\O)cc2)O1 (configuration not stated) | 21 µM | 9.29 µM | 0.4 | > 10 µM | 58.3 µM | <5.8
CC1(c2ccc(-c3cccc(/C(N)=N\O)c3)cc2)CC(S(=O)(=O)c2ccc(F)cc2)=C(c2ccc(/C(N)=N\O)cc2)O1 (configuration not stated) | > 50 µM | 11 µM | <0.2 | 4.34 µM | 19 µM | 4.4
COc1cc(-c2ccc(C3(C)CC(S(=O)(=O)c4ccc(F)cc4)=C(c4ccc(/C(N)=N\O)cc4)O3)cc2)cc(OC)c1OC (configuration not stated) | > 25 µM | 5.22 µM | <0.2 | 5.03 µM | > 50 µM | >9.9
C[C@@H]1[C@H](O)[C@@H](C)/C=C/C=C/C=C/C=C/C=C/C=C/C=C/[C@H](O[C@@H]2O[C@H](C)[C@@H](O)[C@H](N)[C@@H]2O)C[C@@H]2O[C@](O)(C[C@@H](O)C[C@@H](O)[C@H](O)CC[C@@H](O)C[C@@H](O)CC(=O)O[C@H]1C)C[C@H](O)[C@H]2C(=O)O [AMPHOTERICIN B] | 0.15 µM | 6.91 µM | 47.1 | – | – | –
COc1cccc2c1C(=O)c1c(O)c3c(c(O)c1C2=O)C[C@@](O)(C(=O)CO)C[C@@H]3O[C@H]1C[C@H](N)[C@H](O)[C@H](C)O1 [DOXORUBICIN] | – | 0.01 µM | – | – | 0.02 µM | –
C[C@H]1c2cccc(O)c2C(=O)C2=C(O)[C@]3(O)C(=O)C(C(N)=O)=C(O)[C@@H](N(C)C)[C@@H]3[C@@H](O)[C@@H]21.O [DOXYCYCLINE] | – | – | – | – | – | 4
N=C(N)c1ccc(OCCCCCOc2ccc(C(=N)N)cc2)cc1 [PENTAMIDINE] | – | – | 0.1 | – | – | –
